PG9 binder = binders of HIV-1 gp120 antibody PG9, primary screen, biochemical, TR-FRET; inhibition, % at 6.7 µM; TR-FRET gp120-PG9 antibody binding; HIV-1 gp120 / PG9 antibody interaction; AID 624416, 2012; 0.43% of 360,000 active; in the data active means inhibition above about 8.5%
NR1D1 modulator = modulators of Rev-erb alpha DNA binding, primary screen, biochemical, FITC-DNA, fluorescence polarization, uHTS | 0.79% of 370,000 active | Rev-erbα–FITC-DNA binding, 90 min | activity, % at 10 µM | Nuclear receptor subfamily 1 group D member 1 (Homo sapiens), P20393;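 active means activity above about 14%, limit read from the data; passing the limit was not always enough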;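 further: 0% = DMSO wells with 35 nM protein and 100% = DMSO wells with 750 nM protein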
NR2E3 ag-1 = NR2E3 agonists in two-hybrid cells, primary screen, cell-based, luminescence, CHO-S, Gal4-NCOR/VP16-NR2E3; inhibition of corepressor binding, % at 3.98 µM; 0.35% of 360,000 active; luciferase; AID 602229, 2012; Photoreceptor-specific nuclear receptor (Homo sapiens), Q9Y5X4;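 active means inhibition above the mean of all tested compounds plus 3 SD, cut at about 70% in these data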;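 further: 0% = DMSO with NR2E3 transfected cells and 100% = cells lacking NR2E3 construct; higher means lower luciferase signal from less NR2E3 corepressor binding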
Target sequence (Q9Y5X4 whole entry, looked up, the tested form may be a part): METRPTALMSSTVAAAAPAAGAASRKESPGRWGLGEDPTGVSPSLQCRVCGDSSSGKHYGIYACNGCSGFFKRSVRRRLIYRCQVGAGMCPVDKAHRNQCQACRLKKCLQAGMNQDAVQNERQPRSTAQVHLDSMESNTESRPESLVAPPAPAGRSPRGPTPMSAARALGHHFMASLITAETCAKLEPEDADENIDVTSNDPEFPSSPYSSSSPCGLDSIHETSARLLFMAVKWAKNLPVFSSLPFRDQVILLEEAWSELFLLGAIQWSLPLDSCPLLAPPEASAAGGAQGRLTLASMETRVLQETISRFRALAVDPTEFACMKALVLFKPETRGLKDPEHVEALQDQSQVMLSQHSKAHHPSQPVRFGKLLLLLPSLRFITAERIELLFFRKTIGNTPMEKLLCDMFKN
rCAG RNA binder = binders of r(CAG) RNA repeats, primary screen, biochemical, fluorescence; 1.3% of 370,000 active; inhibition, % at 3 µM; r(CAG) RNA repeat, TO-PRO-1 dye displacement fluorescence;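 active means inhibition above the plate cutoff, the mean of all test compounds on that plate plus 3 SD, cut at about 35% in these data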;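 further: 0% = DMSO alone and 100% = 100 µM mitoxantrone as full dye displacement; higher means more dye released from RNA so lower well fluorescence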
NR2E3 ag-2 = inhibitors of NR2E3-RetCOR corepressor binding, primary screen, NR2E3 agonist project, biochemical, TR-FRET, GST-NR2E3, biotin-RetCOR. Photoreceptor-specific nuclear receptor (Homo sapiens), Q9Y5X4. 1536-well. inhibition of corepressor binding, % at 4.78 µM. 0.12% of 320,000 active;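 active means percent inhibition above the cutoff of mean plus 3 SD of all tested compounds, set per screening campaign, cut at about 20% in these data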;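 further: 0% = DMSO wells and 100% = biotin wells as full block of FRET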
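Test system – NR2E3–RetCOR corepressor complex · Quantity – NR2E3 fusion 1.35 nM · Buffer or medium – Tris pH 7.5 · Incubation – Compound–protein incubation for 5 h at 4 °C · Technique – TR-FRET, Eu(K)-anti-GST donor, streptavidin-D2 acceptor, ex 340, em 617/671 nm · Evaluation – percent inhibition of 671/617 nm emission ratio versus biotin and DMSO controls · Plate – 1536-well format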
PG9 binder conf = binders of anti-gp120 antibody PG9, confirmation, biochemical, TR-FRET; TR-FRET PG9 antibody binding; 90% of 1,500 active; shares compounds with PG9 binder; inhibition, % at 6.7 µM; in the data active means inhibition above about 9%
PGV04 counter = binders of control antibody PGV04, counter-screen for PG9 antibody binder project, biochemical, TR-FRET, distinct HIV envelope site; AID 651604, 2012; TR-FRET PGV04 antibody-gp120 binding; 95% of 1,500 active; shares compounds with PG9 binder; inhibition, % at 6.7 µM; in the data active means inhibition above about 9.5%
PG9 binder DR = small-molecule binders of antibody PG9, dose response, biochemical, TR-FRET, HIV-1 gp120 antibody | shares compounds with PG9 binder | TR-FRET PG9 antibody-gp120 binding inhibition | IC50, µM | 95 tested, under 10 active | AID 651848, 2012; in the data active means IC50 below about 10 µM
PGV04 DR counter = binders of control antibody PGV04, dose response, counter-screen for PG9 antibody binder project, biochemical, TR-FRET, distinct HIV envelope site | shares compounds with PG9 binder | TR-FRET binding to control antibody PGV04 | IC50, µM | 20% of 95 active | AID 651937, 2012
PG126 binding DR = binders of control antibody PG126, dose response, counter-screen for PG9 antibody binder project, biochemical, TR-FRET, distinct HIV envelope site. shares compounds with PG9 binder. IC50, µM. AID 651939, 2012. TR-FRET binding to antibody PG126, counterscreen. 20% of 95 active
An asterisk follows results filed as active; i = inactive; · = not tested or not shown. This is a sample that favours compounds with a hit; in the whole collection about 2.6% have one here. Unless noted, no stated cut-off is given here; in the data, active means IC50 below about 9 µM; inactive means the rest.

SMILES	PG9 binder	NR1D1 modulator	NR2E3 ag-1	rCAG RNA binder	NR2E3 ag-2	PG9 binder conf	PGV04 counter	others
Cc1cc(NC(=O)C(C)Sc2nnc(NCc3ccco3)s2)no1 (stereo not given)	-2.5	7.7	-39.9	7.1	0.6	·	·
O=C(O)c1ccccc1C(=O)c1cccc2c(Br)cccc12	54.5*	8.9	22.7	10.0	·	67.6*	83.4*
CC(=O)Nc1ccc(S(=O)(=O)Nc2nc3ccccc3nc2-n2ccc(=NC(=O)c3ccc(F)cc3)cc2)cc1	41.5*	9.3	-2.2	-2.4	-0.1	50.2*	80.7*
CCOC(=O)C1(C)CCN1C(=O)COc1ccc(C(C)(C)C)cc1 (stereo not given)	0.0	3.1	-22.8	-2.9	·	·	·
COc1cc(C(=O)Nc2nc3ccc(C)cc3s2)ccc1OCc1c(C)noc1C	11.5*	14.0	-37.3	1.6	4.2	20.9*	25.8*
CC(C)c1nc(N(C)S(C)(=O)=O)nc(-c2ccc(F)cc2)c1/C=C/[C@H](O)C[C@@H](O)CC(=O)O	·	3.1	·	3.1	·	·	·
COC(=O)Nc1nc2ccc(SC(C)C)cc2[nH]1	-1.6	2.5	-88.6	-1.1	0.1	·	·
O=C(c1ccc(Cn2c(=S)[nH]c3ccc(N4CCOCC4)cc3c2=O)cc1)N1CCN(c2ccc(F)cc2)CC1	0.7	4.8	-45.8	12.1	-1.8	·	·
O=c1cc(-c2ccccc2)oc2ccc3ccccc3c12	15.2*	12.6	-89.3	5.0	·	16.2*	24.0*
COc1ccc(OC)c(NC(=O)O[C@@H]2CC[C@@]34CCCN3C(=O)CCC[C@H]4C2)c1	·	-1.7	·	·	·	·	·
CCOC(=O)c1c(NC(=O)C2C3C=CC(CC3)C2C(=O)O)sc(C)c1CC (stereo not given)	8.7*	2.6	3.7	17.8	1.1	18.0*	23.0*
Cc1cccc(C)c1-n1nnnc1C1(C)CCC(=O)N1Cc1cccnc1 (stereo not given)	-2.6	-0.5	-6.5	-0.2	·	·	·
COc1ccc(C2=NN(C(=O)CSc3ncccn3)C(c3ccc(C)cc3)C2)cc1 (stereo not given)	-2.5	1.3	12.4	-3.8	-1.7	·	·
O=C1C(=O)N(Cc2cccnc2)C(c2cccc(O)c2)/C1=C(\O)c1ccc2c(c1)OCCO2 (stereo not given)	9.0*	0.8	-53.1	3.8	7.2	10.5*	20.3*
Cc1cn(-c2ccc(Br)cc2)[nH]c1=O	10.0*	-2.7	-88.4	-0.5	-0.4	18.9*	21.3*
N#C/C(=C(/O)COC(=O)COc1cccc(Br)c1)c1nc2ccccc2[nH]1	12.2*	7.1	-15.3	18.8	1.5	19.2*	31.4*
CCOC(=O)[C@]12CCC=C1N(Cc1ccc(Cl)cc1Cl)C(=O)[C@H](CC(=O)NCC13CC4CC(CC(C4)C1)C3)C2	-1.7	1.8	2.6	8.1	·	·	·
COc1ccccc1NC(=O)N(C)C[C@H]1OCc2cn(nn2)CCCC(=O)N([C@H](C)CO)C[C@@H]1C	0.5	1.2	·	1.7	·	·	·
COc1ccc(SCC(=O)c2cc(C)c(OC(=S)N(C)C)c(C)c2)cc1	-2.2	-0.8	-26.5	6.8	-0.1	·	·
COc1cccc(C2/C(=C(\O)c3ccc(OC)c(OC)c3)C(=O)C(=O)N2c2cc(C)on2)c1 (stereo not given)	14.2*	1.0	-33.7	10.1	7.8	24.6*	33.7*
COc1ccc(Cn2c(=O)[nH]c3cc(C(=O)NCc4ccc5c(c4)OCO5)ccc3c2=O)cc1	9.1*	·	2.5	4.6	3.9	13.8*	17.8*
O=C1NC(=S)S/C1=C\c1ccc(SCc2ccco2)o1	·	·	-42.0	·	18.5	·	·
Cc1sc2ncnc(N3CCC(C(=O)Nc4ccc(Br)cc4Br)CC3)c2c1C	23.0*	20.2	6.2	0.2	-3.1	43.7*	69.7*
CC(=O)N1c2ccccc2S(=O)(=O)c2ccccc21	-0.7	4.5	1.4	7.2	2.7	·	·
CCC(=O)c1ccc(OCC(=O)c2ccc3c(c2)NC(=O)CO3)cc1	15.7*	15.2	-11.3	2.2	-1.3	37.8*	37.7*	PG9 binder DR=>67.1;PGV04 DR counter=i;PG126 binding DR=i
SMILES	PG9 binder	NR1D1 modulator	NR2E3 ag-1	rCAG RNA binder	NR2E3 ag-2	PG9 binder conf	PGV04 counter	others
CCc1c(-c2ccccc2)ncn1CCc1ccccc1OC	1.5	0.8	·	-0.4	·	·	·
CCCSc1ccc2nc(NC(=O)OC)[nH]c2c1	12.5*	10.2	-63.2	-0.1	0.9	24.8*	35.8*
CC(C)[C@H](NC(=O)Cc1ccccc1)C(=O)OCc1cc(=O)n2c(n1)sc1ccccc12	9.6*	-9.1	14.8	16.6	5.1	17.5*	21.3*
COc1ccccc1C1/C(=C(\O)c2ccc3c(c2)OCCO3)C(=O)C(=O)N1Cc1cccnc1 (stereo not given)	13.9*	7.3	-35.2	2.5	7.2	11.9*	17.6*
CN(C)Cc1csc(NC(=O)Nc2cccc(Cl)c2)n1	1.1	1.1	1.0	21.5	·	·	·
CCOC(=O)c1sc(=S)n(Cc2ccccc2)c1C	-0.3	-1.9	-11.4	-4.7	0.4	·	·
Cc1ccc(NC(=O)C2CCCO2)c(Br)c1 (stereo not given)	2.1	-3.3	-42.6	-2.6	-1.6	·	·
O=C(c1ccc2ccccc2c1)c1cccc(F)c1C(=O)O	12.6*	-5.0	-23.7	6.1	·	11.8*	17.3*
COc1ccc2[nH]c3c(=S)nc[nH]c3c2c1	49.5*	0.5	-23.2	2.4	-3.1	25.9*	25.5*	PG9 binder DR=>67;PGV04 DR counter=>67;PG126 binding DR=>67
C[C@@H]1CN([C@H](C)CO)C(=O)CCCn2nncc2CO[C@@H]1CN(C)S(=O)(=O)c1ccc(F)cc1	0.8	2.9	-13.9	1.1	·	·	·
CCCC(=O)Nc1cccc(-c2nc3ccccc3o2)c1	-0.1	3.3	-120.4	0.1	-0.8	·	·

Screening data from PubChem.
